ChEMBL document CHEMBL4043073, “Boronic Acid Modifications Enhance the Anti-Influenza A Virus Activities of Novel Quindoline Derivatives” (J Med Chem, 2017)
Activity calls are given as the source filed them. No cut-off for these calls is given here.

Assays:
NCI-H1299 = assay: Cytotoxicity against human H1299 cells at 20 uM after 48 hrs by resazurin based fluorescence method; format: cell-based; conditions: nci-h1299, 48 h
Method in brief: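 Confluent MDCK, A549 or H1299 cells exposed in triplicate to compound for 48 h at 37 °C (A549/H1299 at 20 μM). Resazurin added to 0.2 mg/mL final for 16 h. Fluorescence read at ex 544 / em 595 nm; viability as % of untreated.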

Influenza A virus [1] = assay: Antiviral activity against Influenza A virus (A/swine/Minnesota/02719/2009(H3N2)) infected in MDCK cells assessed as virus yeild reduction preincubated with virus at 37 degC for 1 hr followed by viral infection for 1 hr measured after 3 days by crystal violet staining based plaque assay; format: functional, cell-based
Method in brief: (§1)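 Plaque reduction: about 50–100 PFU/well of PR8, Cal09 or Minnesota preincubated with compound (0–10 μM) 1 h at 37 °C. Mixture then adsorbed to MDCK monolayers 1 h at 4 °C. Overlay was DMEM with 1.5% agarose, DEAE-dextran and 1 μg/mL TPCK-trypsin for 3 days at 37 °C. Glutaraldehyde fix, crystal violet stain, plaque count; IC50 derived; n = 4.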

Influenza A virus [2] = assay: Antiviral activity against Influenza A virus (A/Puerto Rico/8/34(H1N1)) infected in A549 cells assessed as reduction in localization of viral NP protein in nucleus at 10 uM preincubated with virus at 37 degC for 1 hr followed by viral adsorption at 4 degC for 1 hr and subsequent infection in A549 cells measured at 2 to 4 hrs post infection by FITC-staining based immunofluorescence microscopic method; format: functional, cell-based; conditions: A/Puerto Rico/8/1934(H1N1)
Method in brief: (§2)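 PR8 (MOI 1.0) pretreated with 10 μM compound 1 h at 37 °C, adsorbed 1 h at 4 °C, then A549 cells were kept in infecting medium with 10 μM compound. Fixed with 4% paraformaldehyde at 2 or 4 h p.i., permeabilised with Triton X-100 and blocked. Anti-NP plus FITC secondary, confocal imaging; nuclear NP intensity per unit area quantified (n = 30 images).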

Influenza A virus [3] = assay: Antiviral activity against Influenza A virus (A/Puerto Rico/8/34(H1N1)) infected in Kunming mouse assessed as pulmonary viral titer reduction at 10 mg/kg/day, po qd for 4 days measured on day 4 post last dose by crystal violet staining based plaque assay; format: functional, organism-based; conditions: A/Puerto Rico/8/1934(H1N1)
Method in brief: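 Female 4-week-old Kunming mice infected intranasally with PR8 (4 HAU/mouse). Oral gavage once daily began 2 h post-inoculation; placebo control. Mice euthanised on day 4; lungs homogenised in PBS and titrated by plaque assay on cell monolayers (agarose overlay, 3 days, crystal violet).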

Canis lupus familiaris [4] = species on record: Canis lupus familiaris; assay: (§3) Inhibition of NFkappaB activation-mediated viral endocytosis in MDCK cells infected with Influenza A virus (A/Puerto Rico/8/34(H1N1)) assessed as Akt phosphorylation level at 10 uM preincubated with virus for 1 hr followed by viral infection measured after 4 hrs by Western blot method relative to control (reference value: 1.4); format: cell-based
Method in brief: (§4)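 PR8 (MOI 1.0) pretreated with compound 1 h at 37 °C, then MDCK cells were kept in infecting medium with 5 or 10 μM for 4 h; ribavirin 50 μg/mL as comparator. Lysates were immunoblotted for phospho-ERK1/2, p38, NF-κB or Akt, with β-actin/GAPDH loading controls and AP/NBT-BCIP detection. Densitometry was normalised to uninfected cells (= 1.0); n = 3.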

Canis lupus familiaris [5] = species on record: Canis lupus familiaris; assay: (§5) Inhibition of MAPK signaling-mediated nuclear import of viral RNP in MDCK cells infected with Influenza A virus (A/Puerto Rico/8/34(H1N1)) assessed as ERK1/2 phosphorylation at 5 uM preincubated with virus for 1 hr followed by viral infection after 4 hrs by Western blot method relative to control (reference value: 1.4); format: cell-based; method in brief: as §4
Canis lupus familiaris [6] = species on record: Canis lupus familiaris; assay: as §3, with “RNA synthesis” for “endocytosis”, “NF-kB” for “Akt”, “5” for “10”, “1.8)” for “1.4)”; format: cell-based; method in brief: as §4
Influenza A virus [7] = assay: Antiviral activity against Influenza A virus (A/Puerto Rico/8/34(H1N1)) infected in MDCK cells assessed as reduction in virus titer preincubated with virus for 1 hr followed by viral infection measured after 24 hrs by crystal violet staining based plaque assay; format: functional, cell-based; conditions: A/Puerto Rico/8/1934(H1N1)
Method in brief: (§6)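 PR8 (MOI 1.0) preincubated with compound (2.5–10 μM) 1 h at 37 °C, then used to infect MDCK cells. After adsorption, medium with the same compound concentration was added. At 24 h p.i. supernatant virus titer was measured by plaque assay; n = 3.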

[8] = Drug uptake in human A549 cells at 20 uM after 4 hrs by DAPI staining based confocal microscopic analysis; format: ADME, cell-based; conditions: a549, 4 h
Method in brief: (§7)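 A549 cells incubated with 20 μM compound 4 h at 37 °C, then fixed and DAPI-stained. Compound intrinsic fluorescence located by confocal microscopy.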

Influenza A virus [9] = assay: Antiviral activity against Influenza A virus (A/Puerto Rico/8/34(H1N1)) infected in MDCK cells assessed as virus yeild reduction preincubated with virus at 37 degreeC for 1 hr followed by viral infection for 1 hr measured after 3 days by crystal violet staining based plaque assay; format: functional, cell-based; conditions: A/Puerto Rico/8/1934(H1N1); method in brief: as §1
Influenza A virus [10] = assay: Antiviral activity against Influenza A virus (A/Puerto Rico/8/34(H1N1)) infected in MDCK cells assessed as virus yeild reduction at 10 uM preincubated with cells for 1 hr followed by viral infection for 1 hr measured at 24 hrs post infection by crystal violet staining based plaque assay; format: functional, cell-based; conditions: A/Puerto Rico/8/1934(H1N1)
Method in brief: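 Time-of-addition on MDCK cells, PR8 MOI 1.0, 10 μM compound. Three arms: cells pretreated before infection; compound present during adsorption 1 h at 4 °C; or compound added after removal of unadsorbed virus. Virus yield at 24 h p.i. by plaque assay; n = 3.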

[11] = system: Influenza A virus (A/Puerto Rico/8/1934(H1N1)); assay: Inhibition of Influenza A virus (A/Puerto Rico/8/34(H1N1)) hemagglutinin mediated chicken erythrocytes aggregation at 10 uM after 60 mins by hemagglutination test; format: cell-based
Method in brief: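 Hemagglutination inhibition: PR8-induced aggregation of chicken erythrocytes tested with 10 μM compound; anti-HA antibody (0.625–5 μg/mL) as comparator.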

Influenza A virus [12] = assay: Antiviral activity against Influenza A virus (A/Puerto Rico/8/34(H1N1)) infected in A549 cells assessed as reduction in nuclear import of viral RNP by measuring colocalization with viral NP in cytoplasm at 10 uM preincubated with virus at 37 degC for 1 hr followed by viral adsorption at 4 degC for 1 hr and subsequent infection in A549 cells measured at 2 to 4 hrs post infection by confocal microscopic method; format: functional, cell-based; conditions: A/Puerto Rico/8/1934(H1N1); method in brief: as §2
Vero = assay: Inhibition of Influenza A virus (A/Puerto Rico/8/34(H1N1)) hemagglutinin expressed in African green monkey Vero cells assessed as reduction in acid-induced syncytium formation preincubated at pH 7 for 15 mins followed by incubation at pH 5 for 10 mins measured after 2 hrs by Hema3Stat Pak-staining based microscopic analysis; format: cell-based; conditions: Influenza A virus (A/Puerto Rico/8/1934(H1N1))
Method in brief: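 Vero cells transfected with PR8 HA plasmid. At 16 h HA was cleaved with 5 μg/mL TPCK-trypsin for 15 min at 37 °C. Cells were preincubated with compound 15 min at 37 °C, then held at pH 5.0 with compound for 10 min at 37 °C. After rinsing, cells were kept 2 h in 10% FBS medium, stained with Hema3Stat Pak and examined for syncytia by microscopy.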

[13] = Drug uptake in human A549 cell membranes at 20 uM after 4 hrs by DAPI staining based confocal microscopic analysis; format: ADME; conditions: a549, 4 h; method in brief: as §7
Canis lupus familiaris [14] = species on record: Canis lupus familiaris; assay: as §5, with “10” for “5”; format: cell-based; method in brief: as §4
Influenza A virus [15] = assay: Antiviral activity against Influenza A virus (A/Puerto Rico/8/34(H1N1)) infected in MDCK cells assessed as reduction in virus titer at 10 uM preincubated with virus for 1 hr followed by viral infection measured after 24 hrs by crystal violet staining based plaque assay; format: functional, cell-based; conditions: A/Puerto Rico/8/1934(H1N1); method in brief: as §6

O=C(Nc1ccccc1Nc1c2ccccc2nc2c1[nH]c1ccccc12)c1cccc(B(O)O)c1
Activity (NCI-H1299): Non-Toxic
IC50 (Influenza A virus [1]): 2300 nM
Activity (Influenza A virus [2]): Active
Activity (Influenza A virus [3]): Active
fold change (FC) (Canis lupus familiaris [4]): 0.8
fold change (FC) (Canis lupus familiaris [5]): 0.7
fold change (FC) (Canis lupus familiaris [6]): 0.9
Activity (Influenza A virus [7]): Dose-dependent effect
IC50 (Influenza A virus [7]): 2200 nM
Drug uptake [8]: Active
IC50 (Influenza A virus [9]): 3200 nM
Activity (Influenza A virus [10]): inactive
inhibition [11]: inactive
Activity (Influenza A virus [12]): Active
inhibition (Vero): inactive
Drug uptake [13]: Active
fold change (FC) (Canis lupus familiaris [14]): 0.6
IC50 (Influenza A virus [15]): 2500 nM
